Measured values reported in ChEMBL document CHEMBL4765319, “Identification of a new series of flavopiridol-like structures as kinase inhibitors with high cytotoxic potency” (Eur J Med Chem, 2020).

How the values were obtained:
Leishmania major = test: Inhibition of Leishmania major CK1 assessed as residual activity at 10 uM in presence of ATP by ADP-glo luminescent assay relative to control
Plasmodium falciparum = test: Inhibition of Plasmodium falciparum GSK3 assessed as residual activity at 10 uM in presence of ATP by ADP-glo luminescent assay relative to control
Outline: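 Recombinant P. falciparum GSK3, bacterially expressed, in buffer A (10 mM MgCl2, 1 mM EGTA, 1 mM DTT, 25 mM Tris-HCl pH 7.5, 50 μg/ml heparin). Substrate 0.010 μg/μl GS-1 peptide, 10 μM ATP, ADP-Glo luminescence. Compound at 10 or 1 μM; % residual activity vs DMSO control, mean n = 2.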

Sus scrofa [1] = species: Sus scrofa; test: Inhibition of porcine CK1delta/epsilon assessed as residual activity at 10 uM in presence of ATP by ADP-glo luminescent assay relative to control
Sus scrofa [2] = species: Sus scrofa; test: Inhibition of porcine CK1delta/epsilon assessed as residual activity at 1 uM in presence of ATP by ADP-glo luminescent assay relative to control
CDK2/Cyclin A2 = CDK2/Cyclin A2 (Homo sapiens, UniProt P24941); test: Inhibition of human CDK2/cyclin A in presence of ATP by ADP-glo luminescent assay; type: protein-complex assay
Outline: (§1)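 Human kinases tested over roughly 0.0003–10 μM by ADP-Glo luminescence with 10 μM ATP, in duplicate. IC50 is taken from dose-response curves.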

[3] = molecular target: Cyclin-dependent kinase 5/CDK5 activator 1 (Homo sapiens, UniProt Q00535); test: Inhibition of human CDK5/p25 in presence of ATP by ADP-glo luminescent assay; type: protein-complex assay; outline: as §1
CDK9/cyclin T1 = CDK9/cyclin T1 (Homo sapiens, UniProt P50750); test: Inhibition of human CDK9/cyclin T in presence of ATP by ADP-glo luminescent assay; type: protein-complex assay; outline: as §1
K562 [4] = test: Cell cycle arrest in human K562 cells assessed as accumulation at S phase at 25 nM after 24 hrs by propidium iodide staining-based flow cytometric analysis (reference value: […]); type: functional
K562 [5] = test: Cell cycle arrest in human K562 cells assessed as accumulation at G2/M phase at 25 nM after 24 hrs by propidium iodide staining-based flow cytometric analysis (reference value: 12.9 %); type: functional
K562 [6] = test: Cell cycle arrest in human K562 cells assessed as accumulation at G2/M phase at 100 nM after 24 hrs by propidium iodide staining-based flow cytometric analysis (reference value: 12.9 %); type: functional
HCT-116 [7] = test: Cell cycle arrest in human HCT-116 cells assessed as accumulation at G0/G1 phase at 100 nM after 24 hrs by propidium iodide staining-based flow cytometric analysis (reference value: 20.9 %); type: functional
HCT-116 [8] = test: Cell cycle arrest in human HCT-116 cells assessed as accumulation at G0/G1 phase at 200 nM after 24 hrs by propidium iodide staining-based flow cytometric analysis (reference value: 20.9 %); type: functional
HCT-116 [9] = test: Cell cycle arrest in human HCT-116 cells assessed as accumulation at G0/G1 phase at 500 nM after 24 hrs by propidium iodide staining-based flow cytometric analysis (reference value: 20.9 %); type: functional
HCT-116 [10] = test: Cell cycle arrest in human HCT-116 cells assessed as accumulation at S phase at 100 nM after 24 hrs by propidium iodide staining-based flow cytometric analysis (reference value: 47.6 %); type: functional
HCT-116 [11] = test: Cell cycle arrest in human HCT-116 cells assessed as accumulation at S phase at 200 nM after 24 hrs by propidium iodide staining-based flow cytometric analysis (reference value: 47.6 %); type: functional
HCT-116 [12] = test: Cell cycle arrest in human HCT-116 cells assessed as accumulation at S phase at 500 nM after 24 hrs by propidium iodide staining-based flow cytometric analysis (reference value: 47.6 %); type: functional
HCT-116 [13] = test: Cell cycle arrest in human HCT-116 cells assessed as accumulation at G2/M phase at 100 nM after 24 hrs by propidium iodide staining-based flow cytometric analysis (reference value: 31.5 %); type: functional
HCT-116 [14] = test: Cell cycle arrest in human HCT-116 cells assessed as accumulation at G2/M phase at 500 nM after 24 hrs by propidium iodide staining-based flow cytometric analysis (reference value: 31.5 %); type: functional
[15] = molecular target: Glycogen synthase kinase-3 alpha (Homo sapiens, UniProt P49840); test: Inhibition of human GSK3alpha by ADP-Glo assay
[16] = Inhibition of human CDK10/cyclin M by ADP-Glo assay
K562 [17] = test: Cell cycle arrest in human K562 cells assessed as increase in accumulation at G0/G1 phase after 24 hrs by propidium iodide staining-based flow cytometric analysis; type: functional; conditions: dose 25-100 nM
HCT-116 [18] = test: Cell cycle arrest in human HCT-116 cells assessed as increase in accumulation at G0/G1 phase after 24 hrs by propidium iodide staining-based flow cytometric analysis; type: functional; conditions: dose 100-500 nM
PC-3 = test: Antiproliferative activity against human PC-3 cells assessed as reduction in cell viability incubated for 72 hrs by CellTiter-Blue fluorescence assay; conditions: PC-3, 72 h
SK-BR-3 = test: Antiproliferative activity against human SK-BR-3 cells assessed as reduction in cell viability incubated for 72 hrs by CellTiter-Blue fluorescence assay; conditions: SK-BR-3, 72 h
K562 [19] = test: Antiproliferative activity against human K562 cells assessed as reduction in cell viability incubated for 72 hrs by CellTiter-Blue resazurin fluorescence assay; conditions: K562, 72 h
MIA PaCa-2 = test: Potency index, ratio of flavopiridol IC50 to test compound IC50 for human MIA PaCa-2 cells assessed as reduction in cell viability incubated for 72 hrs by CellTiter-Blue resazurin fluorescence assay

Sequence of Glycogen synthase kinase-3 alpha (P49840 whole entry): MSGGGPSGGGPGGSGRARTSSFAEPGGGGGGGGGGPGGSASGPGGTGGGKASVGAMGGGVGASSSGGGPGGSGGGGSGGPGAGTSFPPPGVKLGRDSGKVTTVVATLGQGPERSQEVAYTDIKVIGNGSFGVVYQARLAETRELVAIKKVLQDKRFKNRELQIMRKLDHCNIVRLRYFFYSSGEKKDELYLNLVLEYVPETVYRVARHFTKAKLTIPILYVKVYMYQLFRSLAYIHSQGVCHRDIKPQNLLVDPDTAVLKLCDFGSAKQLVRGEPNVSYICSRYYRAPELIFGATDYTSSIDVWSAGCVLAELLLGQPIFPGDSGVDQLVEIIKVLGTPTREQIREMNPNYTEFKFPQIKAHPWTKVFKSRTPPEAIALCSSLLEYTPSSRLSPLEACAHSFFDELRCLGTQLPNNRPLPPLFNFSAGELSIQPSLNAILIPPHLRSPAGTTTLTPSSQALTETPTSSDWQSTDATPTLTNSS
Sequence of Cyclin-dependent kinase 5/CDK5 activator 1 (Q00535 whole entry): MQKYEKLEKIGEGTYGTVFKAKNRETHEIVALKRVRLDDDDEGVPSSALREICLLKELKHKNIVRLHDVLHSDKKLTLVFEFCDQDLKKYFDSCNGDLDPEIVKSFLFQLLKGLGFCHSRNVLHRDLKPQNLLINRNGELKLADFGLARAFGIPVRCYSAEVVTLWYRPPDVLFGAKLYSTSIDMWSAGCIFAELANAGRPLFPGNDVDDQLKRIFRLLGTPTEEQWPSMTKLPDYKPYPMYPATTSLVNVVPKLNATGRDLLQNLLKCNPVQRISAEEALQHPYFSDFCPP
Sequence of Cyclin-dependent kinase 5/CDK5 activator 1 (Q15078 whole entry, further chain): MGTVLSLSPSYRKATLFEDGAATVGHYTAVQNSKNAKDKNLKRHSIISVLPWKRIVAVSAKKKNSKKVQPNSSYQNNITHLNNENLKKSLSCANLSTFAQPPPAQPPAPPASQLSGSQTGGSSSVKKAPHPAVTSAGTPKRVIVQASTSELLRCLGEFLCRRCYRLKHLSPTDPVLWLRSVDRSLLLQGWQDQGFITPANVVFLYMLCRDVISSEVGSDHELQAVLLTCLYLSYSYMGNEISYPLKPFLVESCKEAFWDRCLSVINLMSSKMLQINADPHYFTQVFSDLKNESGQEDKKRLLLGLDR
Sequence of CDK9/cyclin T1 (O60563 whole entry): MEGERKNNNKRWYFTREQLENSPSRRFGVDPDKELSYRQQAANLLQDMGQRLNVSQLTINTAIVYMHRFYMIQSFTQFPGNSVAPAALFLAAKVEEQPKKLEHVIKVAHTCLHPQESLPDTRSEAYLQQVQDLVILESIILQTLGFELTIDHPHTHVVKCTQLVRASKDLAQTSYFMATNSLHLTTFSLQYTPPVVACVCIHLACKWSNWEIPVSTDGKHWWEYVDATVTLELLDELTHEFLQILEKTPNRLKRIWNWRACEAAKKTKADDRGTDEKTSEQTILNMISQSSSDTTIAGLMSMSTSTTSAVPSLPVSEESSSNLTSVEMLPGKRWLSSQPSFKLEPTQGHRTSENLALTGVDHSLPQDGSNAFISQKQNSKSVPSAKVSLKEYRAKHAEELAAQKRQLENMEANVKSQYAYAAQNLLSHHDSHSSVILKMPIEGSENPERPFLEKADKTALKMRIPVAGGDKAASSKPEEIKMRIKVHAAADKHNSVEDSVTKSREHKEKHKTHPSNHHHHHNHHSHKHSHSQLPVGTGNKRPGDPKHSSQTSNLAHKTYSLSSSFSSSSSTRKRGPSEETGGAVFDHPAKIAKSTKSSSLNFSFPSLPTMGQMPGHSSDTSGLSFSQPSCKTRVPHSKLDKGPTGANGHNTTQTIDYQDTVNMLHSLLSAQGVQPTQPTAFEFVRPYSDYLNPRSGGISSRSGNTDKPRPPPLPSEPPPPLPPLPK
Sequence of CDK9/cyclin T1 (P50750 whole entry): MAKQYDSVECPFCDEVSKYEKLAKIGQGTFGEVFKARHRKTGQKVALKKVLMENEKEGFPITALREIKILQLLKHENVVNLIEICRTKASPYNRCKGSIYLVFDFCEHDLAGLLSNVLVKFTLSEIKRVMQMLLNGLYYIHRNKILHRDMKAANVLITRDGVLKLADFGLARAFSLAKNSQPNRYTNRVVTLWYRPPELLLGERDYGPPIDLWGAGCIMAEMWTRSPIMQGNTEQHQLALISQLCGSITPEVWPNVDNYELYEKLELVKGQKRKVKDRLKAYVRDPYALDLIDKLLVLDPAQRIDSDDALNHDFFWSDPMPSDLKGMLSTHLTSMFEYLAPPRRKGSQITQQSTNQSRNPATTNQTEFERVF

Activity (Leishmania major): 38% | Activity (Plasmodium falciparum): 46% | Activity (Sus scrofa [1]): 62% | Activity (Sus scrofa [2]): 90% | IC50 (CDK2/Cyclin A2): 1730 nM | IC50 [3]: 1090 nM | IC50 (CDK9/cyclin T1): 64 nM | IC50 [15]: 70 nM | IC50 [16]: 149 nM | IC50 (PC-3): 85 nM | IC50 (SK-BR-3): 53.7 nM | IC50 (K562 [19]): 50.8 nM
SMILES: CN1CC=C(c2c(O)cc(O)c3c(=O)cc(-c4ccc(Sc5nc6ccccc6n5C)cc4Cl)oc23)CC1
Activity (K562 [4]): 68.6% | Activity (K562 [5]): 10.7% | Activity (K562 [6]): 28.7% | Activity (HCT-116 [7]): 20.6% | Activity (HCT-116 [8]): 26% | Activity (HCT-116 [9]): 34.8% | Activity (HCT-116 [10]): 48.7% | Activity (HCT-116 [11]): 43.1% | Activity (HCT-116 [12]): 25.1% | Activity (HCT-116 [13]): 30.7% | Activity (HCT-116 [14]): 40% | Activity (K562 [17]): Dose-dependent effect | Activity (HCT-116 [18]): Dose-dependent effect | Ratio IC50 (MIA PaCa-2): <=6
